Reference: ChEMBL document CHEMBL1811772, “Identification of ostruthin from Peucedanum ostruthium rhizomes as an inhibitor of vascular smooth muscle cell proliferation” (J Nat Prod, 2011)
The source made the active and inactive calls. The rule behind the calls is not given here.

Key:
VSMC = experiment: Antiproliferative activity against serum-stimulated primary rat aortic VSMC at 30 uM after 30 mins by resazurin conversion assay; assay type: functional, tissue-based; conditions: Aorta
In short: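 Primary rat aortic VSMC were serum-starved 24 h, pretreated 30 min with 30 μM sample or 0.1% DMSO vehicle, and stimulated 48 h with 10% calf serum. Resazurin (10 μg/mL, 2 h) conversion was read as fluorescence at ex 535/em 580 nm and expressed as fold over unstimulated vehicle cells. Mean ± SD, n = 3, ANOVA/Tukey.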

A10 = experiment: Antiproliferative activity against rat A10; assay type: functional, cell-based
[1] = Antiproliferative activity in primary rat aortic VSMC assessed as inhibition of serum-induced DNA synthesis pretreated 30 mins prior serum addition measured after 20 hrs by BrdU incorporation assay; conditions: Aorta
[2] = Cytotoxicity against primary rat aortic VSMC as cell viability at 30 uM by trypan blue exclusion assay (reference value: 98+/-2%); assay type: cell-based; conditions: primary rat aortic vascular smooth muscle cells (VSMC), read-out: Activity
[3] = Antiproliferative activity against serum-stimulated primary rat aortic VSMC after 30 mins by resazurin conversion assay; assay type: functional, tissue-based; conditions: Aorta
In short: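 Sprague–Dawley rat thoracic aorta VSMC were seeded at 1 × 10^4 cells/well, serum-starved 24 h, pretreated 30 min with sample or vehicle (final DMSO 0.1%), then stimulated 48 h with 10% calf serum. They were then washed and given 10 μg/mL resazurin for 2 h, with fluorescence read at ex 535/em 580 nm. Signals were normalized to unstimulated vehicle cells. IC50 was obtained by nonlinear regression; mean ± SD from ≥3 independent experiments.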

SMILES	Activity (VSMC)	further results
C/C=C(/C)C(=O)O[C@H](COc1c2ccoc2cc2oc(=O)ccc12)C(C)(C)O	inactive	–
CC(C)(O)[C@H](O)COc1c2ccoc2cc2oc(=O)ccc12	inactive	–
CC(C)=CCOc1c2ccoc2cc2oc(=O)ccc12	inactive	–
CC(C)=CCOc1c2occc2cc2ccc(=O)oc12	inactive	–
CC1(C)O[C@H]1COc1c2ccoc2cc2oc(=O)ccc12	inactive	–
COc1ccc2ccc(=O)oc2c1CC=C(C)C [OSTHOLE]	inactive	IC50 (A10): 13.6 µM
CC(C)=CCC/C(C)=C/Cc1cc2ccc(=O)oc2cc1O [OSTRUTHIN]	Active	IC50 [1]: 17 µM; viability at 30 µM [2]: 92%; IC50 [3]: 11 µM
